This note sets out measurements from ChEMBL document CHEMBL4359929, “Piperidine and piperazine inhibitors of fatty acid amide hydrolase targeting excitotoxic pathology” (Bioorg Med Chem, 2019).

Active and inactive are the calls of the source. The calls are words filed in the database; no cut-off is given here.

Test [1] concerns the target T1, Fatty-acid amide hydrolase 1 (Rattus norvegicus, UniProt P97612).
T1 sequence (P97612 whole entry): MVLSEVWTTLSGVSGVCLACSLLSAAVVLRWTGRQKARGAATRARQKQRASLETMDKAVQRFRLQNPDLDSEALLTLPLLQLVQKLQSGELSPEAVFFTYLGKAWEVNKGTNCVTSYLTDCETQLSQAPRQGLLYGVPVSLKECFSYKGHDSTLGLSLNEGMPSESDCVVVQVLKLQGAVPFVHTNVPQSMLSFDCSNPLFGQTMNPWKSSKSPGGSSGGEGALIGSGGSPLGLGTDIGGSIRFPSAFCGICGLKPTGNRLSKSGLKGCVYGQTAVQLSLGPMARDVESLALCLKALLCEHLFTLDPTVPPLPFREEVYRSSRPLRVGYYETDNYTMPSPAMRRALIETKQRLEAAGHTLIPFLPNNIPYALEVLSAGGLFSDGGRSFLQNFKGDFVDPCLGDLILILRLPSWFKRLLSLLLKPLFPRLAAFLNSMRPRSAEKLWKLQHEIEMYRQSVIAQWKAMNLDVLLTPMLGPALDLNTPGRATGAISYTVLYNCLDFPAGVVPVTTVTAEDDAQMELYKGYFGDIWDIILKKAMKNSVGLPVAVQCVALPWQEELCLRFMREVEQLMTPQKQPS
Kind of test: Inhibition of rat recombinant His/GST-tagged FAAH expressed in Escherichia coli cells using AAMCA as substrate incubated for 15 mins followed by substrate addition and measured after every 20 mins for 4 hrs by fluorescence based assay. In short, it runs like this:
(§1)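 Fluorescent enzyme assay in throughput format. Human recombinant FAAH or purified rat FAAH used arachidonoyl 7-amino-4-methylcoumarin amide as substrate; human recombinant MGL was run by a similar fluorometric procedure.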

Test [2] in a line: Selectivity ratio of IC50 for human recombinant His-tagged MGL expressed in Escherichia coli BL21 DE3 cells to IC50 for rat recombinant His/GST-tagged FAAH expressed in Escherichia coli cells by fluorescence based assay.
For test [3], the species on record is Homo sapiens. Description: Selectivity ratio of IC50 for human full length ABHD6 expressed in Escherichia coli cells to IC50 for human recombinant MBP-tagged FAAH expressed in Escherichia coli cells by fluorescence based assay.
Test [4] concerns the target Cannabinoid receptor 2 (Mus musculus) (UniProt P47936). Description: Displacement of [3H]CP55940 from mouse CB2 receptor expressed in HEK293 cells by competition-equilibrium binding analysis. The format is cell-based. In short, it runs like this:
(§2)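 HEK293 cell membranes expressing mouse or human CB2; competition-equilibrium binding against [3H]CP-55,940.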

In another test the target is T2, Monoglyceride lipase (Homo sapiens, UniProt Q99685).
T2 sequence (Q99685 whole entry): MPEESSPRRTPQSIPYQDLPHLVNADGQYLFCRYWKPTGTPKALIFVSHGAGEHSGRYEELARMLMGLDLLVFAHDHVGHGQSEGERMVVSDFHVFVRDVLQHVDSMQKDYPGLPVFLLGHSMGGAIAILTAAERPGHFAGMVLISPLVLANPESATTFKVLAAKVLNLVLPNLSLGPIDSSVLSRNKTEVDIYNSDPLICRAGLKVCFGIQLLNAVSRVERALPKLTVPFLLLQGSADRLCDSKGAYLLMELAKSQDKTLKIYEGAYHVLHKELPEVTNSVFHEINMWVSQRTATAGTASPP
Kind of test: Inhibition of human recombinant His-tagged MGL expressed in Escherichia coli BL21 DE3 cells using AHMMCE as substrate preincubated with enzyme for 15 mins followed by substrate addition and measured after every 15 mins for 3 hrs by fluorescence based assay. In short, it runs like this: as §1

Test [5] concerns the target Cannabinoid receptor 2 (Homo sapiens) (UniProt P34972). Kind of test: Displacement of [3H]CP55940 from human CB2 receptor expressed in HEK293 cells by competition-equilibrium binding analysis. The format is cell-based. In short, it runs like this: as §2
(Loss of bound radioactivity is the signal in a displacement assay; it reports binding, not function.)

Test [6] can be described thus: Selectivity ratio of IC50 for human full length ABHD6 expressed in Escherichia coli cells to IC50 for rat recombinant His/GST-tagged FAAH expressed in Escherichia coli cells by fluorescence based assay.
In test [7] the target is Cannabinoid receptor 1 (Rattus norvegicus) (UniProt P20272). Description: Displacement of [3H]CP55940 from CB1 receptor in rat brain by competition-equilibrium binding analysis. The class given is tissue-based. In short, it runs like this:
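Rat brain membranes as CB1 source; competition-equilibrium binding against [3H]CP-55,940.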
Target sequence in this assay (P20272 whole entry): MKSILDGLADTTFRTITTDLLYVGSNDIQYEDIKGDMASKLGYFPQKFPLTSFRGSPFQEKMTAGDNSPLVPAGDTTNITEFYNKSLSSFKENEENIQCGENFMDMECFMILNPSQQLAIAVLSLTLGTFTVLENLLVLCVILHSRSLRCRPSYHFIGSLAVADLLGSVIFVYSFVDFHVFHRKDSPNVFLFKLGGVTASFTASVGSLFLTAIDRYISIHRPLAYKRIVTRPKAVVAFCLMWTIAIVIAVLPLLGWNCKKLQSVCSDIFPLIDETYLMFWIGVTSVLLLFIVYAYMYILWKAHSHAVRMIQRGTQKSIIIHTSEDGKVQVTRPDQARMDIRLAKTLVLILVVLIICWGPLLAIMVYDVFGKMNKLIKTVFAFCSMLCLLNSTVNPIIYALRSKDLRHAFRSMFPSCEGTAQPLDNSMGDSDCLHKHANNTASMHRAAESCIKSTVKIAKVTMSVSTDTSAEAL

Test [8] shares this target. Kind of test: Displacement of [3H]CP55940 from CB1 receptor in rat brain by competition-equilibrium binding analysis.
Target sequence in this assay (P20272 whole entry, looked up): as the sequence (P20272 whole entry) above
Test [9] has as its target T3, Fatty-acid amide hydrolase 1 (Homo sapiens, UniProt O00519).
T3 sequence (O00519 whole entry): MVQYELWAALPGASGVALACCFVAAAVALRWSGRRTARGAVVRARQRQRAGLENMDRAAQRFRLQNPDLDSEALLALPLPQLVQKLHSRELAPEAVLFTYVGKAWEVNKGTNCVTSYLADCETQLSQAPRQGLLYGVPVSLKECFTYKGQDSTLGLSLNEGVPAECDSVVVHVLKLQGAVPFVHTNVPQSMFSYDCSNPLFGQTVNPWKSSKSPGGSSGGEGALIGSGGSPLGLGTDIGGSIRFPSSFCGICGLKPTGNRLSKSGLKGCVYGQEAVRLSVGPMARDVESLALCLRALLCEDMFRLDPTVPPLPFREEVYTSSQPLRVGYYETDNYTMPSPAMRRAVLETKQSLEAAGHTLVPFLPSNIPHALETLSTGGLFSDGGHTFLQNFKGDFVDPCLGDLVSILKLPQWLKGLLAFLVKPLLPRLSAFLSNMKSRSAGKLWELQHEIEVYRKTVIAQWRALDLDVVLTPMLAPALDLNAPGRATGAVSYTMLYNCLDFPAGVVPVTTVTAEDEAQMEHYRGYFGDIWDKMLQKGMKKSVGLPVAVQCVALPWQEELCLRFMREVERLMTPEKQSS
Kind of test: Inhibition of human recombinant MBP-tagged FAAH expressed in Escherichia coli cells using AAMCA as substrate incubated for 15 mins followed by substrate addition and measured after every 20 mins for 4 hrs by fluorescence based assay. In short, it runs like this: as §1

Test [10] is filed under the species Homo sapiens. Kind of test: Selectivity ratio of IC50 for human recombinant His-tagged MGL expressed in Escherichia coli BL21 DE3 cells to IC50 for human recombinant MBP-tagged FAAH expressed in Escherichia coli cells by fluorescence based assay.

Sequence of Cannabinoid receptor 2 (Mus musculus) (P47936 whole entry): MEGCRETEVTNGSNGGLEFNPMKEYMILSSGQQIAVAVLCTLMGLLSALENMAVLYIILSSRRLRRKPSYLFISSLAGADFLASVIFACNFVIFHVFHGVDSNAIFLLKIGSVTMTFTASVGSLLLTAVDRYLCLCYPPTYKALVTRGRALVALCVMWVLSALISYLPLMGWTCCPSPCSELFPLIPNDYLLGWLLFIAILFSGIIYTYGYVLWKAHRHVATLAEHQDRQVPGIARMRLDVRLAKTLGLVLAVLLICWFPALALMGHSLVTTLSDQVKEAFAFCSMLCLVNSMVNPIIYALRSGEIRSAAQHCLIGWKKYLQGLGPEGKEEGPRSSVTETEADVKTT
Sequence of Cannabinoid receptor 2 (Homo sapiens) (P34972 whole entry): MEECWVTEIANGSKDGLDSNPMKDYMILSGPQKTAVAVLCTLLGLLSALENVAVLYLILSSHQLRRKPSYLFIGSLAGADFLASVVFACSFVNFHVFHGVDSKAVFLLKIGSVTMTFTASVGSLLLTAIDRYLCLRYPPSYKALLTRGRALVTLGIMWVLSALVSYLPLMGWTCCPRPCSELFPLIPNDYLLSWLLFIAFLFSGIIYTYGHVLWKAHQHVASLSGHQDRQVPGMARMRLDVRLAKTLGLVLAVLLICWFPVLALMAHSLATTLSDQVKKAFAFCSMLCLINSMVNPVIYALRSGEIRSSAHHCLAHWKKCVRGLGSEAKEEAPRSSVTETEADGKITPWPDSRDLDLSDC

As a reminder, the IC50 is the point on the concentration scale where inhibition reaches its midpoint. Turning to `O=C(Oc1cccc(N2CCS(=O)(=O)CC2)c1)N1CCC(O)(c2ccccc2)CC1`, the IC50 in test [1] was 78.1 nM; at Monoglyceride lipase, more than 1000 nM; in test [9], 172 nM. The Ratio IC50 (in [2]; in the test filed under Homo sapiens [3]; in [6]; in the test listed under Homo sapiens [10]) was more than 1000 in each case. Also, the result in [4], in [5], in [7] and in test [8] was inactive.
`Cc1ccccc1C1CCN(C(=O)Oc2cccc(N3CCS(=O)(=O)CC3)c2)CC1`: the IC50 is 10.3 nM in [1], more than 1000 nM on Monoglyceride lipase and 15.9 nM in test [9]. The Ratio IC50 (in test [2]; in the test listed under Homo sapiens [3]; in test [6]; in the test listed under Homo sapiens [10]) was more than 1000 throughout. Moreover, the result in test [4], in [5], in [7] and in test [8] was inactive.
With `CN(C)c1ccc(C2CCN(C(=O)Oc3cccc(N4CCOCC4)c3)CC2)cc1`, the values for the IC50 (in [1]; at Monoglyceride lipase; in [9]) were 14.7 nM, more than 1000 nM and 31 nM, respectively. The Ratio IC50 (in test [2]; in the test filed under Homo sapiens [3]; in [6]; in the test listed under Homo sapiens [10]) was more than 1000 throughout. Besides, the result in [4], in test [5], in test [7] and in test [8] was inactive.
For `C[C@H]1CN(c2ccc(F)cc2)CCN1C(=O)Oc1cccc(N2CCS(=O)(=O)CC2)c1`, the IC50 in test [1] was 40.5 nM; on Monoglyceride lipase it was more than 1000 nM; in test [9], 72.9 nM. In addition, the Ratio IC50 (in test [2]; in the test listed under Homo sapiens [3]; in test [6]; in the test listed under Homo sapiens [10]) was more than 1000 throughout. Further, the result in test [4], in test [5], in test [7] and in test [8] was inactive.
In the case of `O=C(Oc1cccc(N2CCS(=O)(=O)CC2)c1)N1C[C@H]2C[C@@H]1CN2c1ccc(F)cc1`, the IC50 in test [1] was 17.1 nM; at Monoglyceride lipase it was more than 1000 nM; in [9], 20.3 nM. For the same molecule, the Ratio IC50 (in test [2]; in the test filed under Homo sapiens [3]; in test [6]; in the test filed under Homo sapiens [10]) was more than 1000 each time. Moreover, the outcome in [4], in test [5], in test [7] and in [8] was inactive.
Take `Cc1noc(C2CCN(C(=O)Oc3cccc(N4CCS(=O)(=O)CC4)c3)CC2)n1`: the values for the IC50 (in [1]; on Monoglyceride lipase; in [9]) were 120 nM, more than 1000 nM and 147 nM, respectively. Moreover, the Ratio IC50 (in test [2]; in the test listed under Homo sapiens [3]; in test [6]; in the test listed under Homo sapiens [10]) was more than 1000 in each case. Further, the result in test [4], in test [5], in test [7] and in test [8] was inactive.
Regarding `N#Cc1ccc(N2CCN(C(=O)Oc3cccc(N4CCS(=O)(=O)CC4)c3)CC2)cc1`, the IC50 is 62.7 nM in test [1], more than 1000 nM on Monoglyceride lipase and 89.3 nM in test [9]. The Ratio IC50 (in test [2]; in the test listed under Homo sapiens [3]; in test [6]; in the test filed under Homo sapiens [10]) was more than 1000 each time. Moreover, the outcome in [4], in [5], in test [7] and in test [8] was inactive.
As for `O=C(Oc1cccc(N2CCS(=O)(=O)CC2)c1)N1CCN(c2ccc(F)cc2)CC1`, the IC50 in test [1] is 12.5 nM; on Monoglyceride lipase, more than 1000 nM; in test [9], 20.5 nM. Further, the Ratio IC50 (in test [2]; in the test listed under Homo sapiens [3]; in test [6]; in the test filed under Homo sapiens [10]) was more than 1000 each time. The result in test [4], in [5], in test [7] and in test [8] was inactive.
For the molecule `O=C(Oc1cccc(N2CCS(=O)(=O)CC2)c1)N1CCC(c2ccncc2)CC1`, the IC50 in test [1] was 75.5 nM; at Monoglyceride lipase, more than 1000 nM; in test [9], 132 nM. Also, the Ratio IC50 (in test [2]; in the test filed under Homo sapiens [3]; in [6]; in the test listed under Homo sapiens [10]) was more than 1000 in each case. For the same molecule, the result in [4], in test [5], in test [7] and in test [8] was inactive.
Regarding `O=C(Oc1cccc(N2CCS(=O)(=O)CC2)c1)N1CCN(c2ccccn2)CC1`, the IC50 in [1] was 102 nM; at Monoglyceride lipase, more than 1000 nM. In addition, the Ratio IC50 (in test [2]; in the test filed under Homo sapiens [3]; in test [6]; in the test listed under Homo sapiens [10]) was more than 1000 throughout. Moreover, the outcome in test [4], in test [5], in test [7] and in test [8] was inactive.
